Laboratory results taken from article PMC9948165 (ACS Omega, 2023).

Columns and labels:
Assay type in all cases: cell-based, human
[1] = test system: LO2 cells; assay: MTT cytotoxicity assay, LO2 normal hepatocytes; conditions: read-out: IC50 LO2 cells, 72 h, normal hepatocyte cell line
Method in brief: (§1)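 Cells seeded at 5 × 10^3 per well in 96-well plates and left overnight: A549 and HCT116 in RPMI-1640, LO2 in DMEM. Medium replaced with test compound at 100, 50, 25, 12.5, 6.25, 3.125 or 1.5625 μM for 72 h; medium-only control. MTT (5 mg/mL) added for 4 h, formazan dissolved in DMSO, OD read at 490 nm; IC50 derived.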

[2] = test system: HCT116 cells; assay: MTT cytotoxicity assay, HCT116; conditions: for IC50: read-out: IC50 HCT116 cells, 72 h
Method in brief: as §1

[3] = test system: A549 cells; assay: MTT cytotoxicity assay, A549; conditions: read-out: IC50 A549 cells, 72 h
Method in brief: as §1

[4] = test system: HCT116 cells; assay: Cell cycle analysis by flow cytometry; conditions: HCT116, 10 μM, 24 h
Method in brief: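 HCT116 cells in log phase were seeded at 1 × 10^6 per well in six-well plates and grown 24 h at 37 °C. They were PBS-washed, given fresh medium with 10 μM test compound for 24 h, trypsinised and washed in cold PBS. Cells were fixed in 70% ethanol at −20 °C for 48 h, treated with RNase A at 37 °C for 30 min, then PI for 30 min at RT in the dark. Flow cytometry DNA content was model-fitted into cell-cycle phases.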

| Compound | IC50 [1] [µM] | IC50 [2] [µM] | IC50 [3] [µM] | cytotoxicity against HCT116 cells ([2]; at 25 μM, 72 h) [%] | cell cycle blocking effect [4] |
| --- | --- | --- | --- | --- | --- |
| c1cnc2c([O][Ga]([O]c3cccc4cccnc34)[O]c3cccc4cccnc34)cccc2c1 [CP-1, [Ga(HQL)3]] | 8 ± 1 | 1.2 ± 0.2 | 3.8 ± 1.1 | – | – |
| Cc1ccc2cccc([O][Ga]([O]c3cccc4ccc(C)nc34)[O]c3cccc4ccc(C)nc34)c2n1 [CP-2, [Ga(MQL)3]] | 3.3 ± 0.5 | 4.7 ± 0.7 | 6.1 ± 0.8 | – | – |
| Clc1ccc([O][Ga]([O]c2ccc(Cl)c3cccnc23)[O]c2ccc(Cl)c3cccnc23)c2ncccc12 [CP-3, [Ga(ClQL)3]] | 23.3 ± 5.3 | 2 ± 0.3 | 8.7 ± 0.8 | 91.98 | – |
| N.N.[Cl][Pt][Cl] [cisplatin, reference compound] | 0.7 | 5.7 | 7.5 ± 0.7 | – | mainly blocked the cell cycle in the S phase |
| O=C1[O][Pt]2([NH][C@@H]3CCCC[C@H]3[NH]2)[O]C1=O [oxaliplatin, reference compound] | 2.3 ± 0.3 | 8.3 ± 0.4 | 3.2 ± 0.2 | – | blocked it in the G1/S/G2 phase with comparable effects |
